Test results taken from ChEMBL document CHEMBL1156462, “Seco-pregnane steroids target the subgenomic RNA of alphavirus-like RNA viruses” (Proc Natl Acad Sci U S A, 2007).
The source made the active and inactive calls. The rule behind the calls is not given here.

What was measured:
[1] = test system: Tobacco mosaic virus; experiment: Inhibition of TMV U1 multiplication in tobacco BY2 protoplast at 10 nM assessed as local lesion size on Chenopodium quinoa leaves by local lesion assay; type: functional
[2] = test system: Tobacco mosaic virus; experiment: Inhibition of TMV U1 multiplication in tobacco BY2 protoplast at 20 nM assessed as inhibition of local lesions on Chenopodium quinoa leaves by local lesion assay after 3 days postinfection; type: functional; settings: U1, 72 h
Summary of the method: (§1)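 TMV premixed with compound at a range of concentrations used to inoculate tobacco BY-2 protoplasts; virus multiplication then assayed by counting local lesions on the local lesion host Chenopodium quinoa.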

[3] = Growth inhibition of hamster BHK21 cells at 100 nM after 48 hrs; type: cell-based, Mesocricetus auratus; settings: bhk-21, 48 h, 0.1 µM
Summary of the method: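 BHK-21 cells mock-infected and incubated with 100 nM compound for 48 h; cell morphology and growth examined by light microscopy.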

[4] = test system: Tobacco mosaic virus; experiment: Inhibition of TMV U1 multiplication in tobacco BY2 protoplast at 40 nM assessed as local lesion size on Chenopodium quinoa leaves by local lesion assay; type: functional
[5] = test system: Tobacco mosaic virus; experiment: Inhibition of TMV U1 multiplication in tobacco BY2 protoplast at 30 nM assessed as local lesion size on Chenopodium quinoa leaves by local lesion assay; type: functional
[6] = test system: Tobacco mosaic virus; experiment: Inhibition of TMV U1 multiplication in tobacco BY2 protoplast at 50 nM assessed as local lesion size on Chenopodium quinoa leaves by local lesion assay; type: functional
[7] = test system: Tobacco mosaic virus; experiment: Decrease in TMV U1 coat protein level in TMV infected tobacco BY2 protoplast at 50 nM by Western blot analysis; type: functional, organism-based
Summary of the method: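 BY-2 protoplasts (5 ml, 1.5 × 10⁶/ml) infected with TMV pretreated with compound; total protein extracted and coat protein detected by Western blot.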

[8] = test system: Tobacco mosaic virus; experiment: Inhibition of TMV U1 multiplication in tobacco BY2 protoplast at 40 nM assessed as inhibition of local lesions on Chenopodium quinoa leaves by local lesion assay after 3 days postinfection; type: functional; settings: U1, 72 h; summary of the method: as §1
[9] = test system: Tobacco mosaic virus; experiment: Inhibition of TMV U1 multiplication in tobacco BY2 protoplast at 20 nM assessed as local lesion size on Chenopodium quinoa leaves by local lesion assay; type: functional
[10] = test system: Sindbis virus; experiment: Antiviral activity against Sindbis virus XJ160 in BHK21 cells assessed as reduction of virus-induced cytopathic effect after 24 hrs; type: functional, organism-based; settings: BHK-21
Summary of the method: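 SINV XJ-160 (2 × 10⁵ pfu/ml, thrice plaque-purified) treated with compound for 15 min, adsorbed 1 h to BHK-21 cells at MOI 0.01 in quadruplicate; washed, fresh DMEM with 5% FBS added, cells kept at 37°C, 5% CO₂. Cytopathic morphology scored by light microscopy at 24 hpi.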

[11] = test system: Tobacco mosaic virus; experiment: Inhibition of TMV U1 multiplication in tobacco BY2 protoplast at 10 nM assessed as inhibition of local lesions on Chenopodium quinoa leaves by local lesion assay after 3 days postinfection; type: functional; settings: U1, 72 h; summary of the method: as §1
[12] = test system: Tobacco mosaic virus; experiment: Inhibition of TMV U1 multiplication in tobacco BY2 protoplast at 30 nM assessed as inhibition of local lesions on Chenopodium quinoa leaves by local lesion assay after 3 days postinfection; type: functional; settings: U1, 72 h; summary of the method: as §1
[13] = test system: Tobacco mosaic virus; experiment: Inhibition of TMV U1 replication in tobacco BY2 protoplast by local lesion assay using Chenopodium quinoa leaves; type: functional, organism-based; summary of the method: as §1
[14] = test system: Tobacco mosaic virus; experiment: Inhibition of TMV U1 replication in tobacco BY2 protoplast at 50 nM by local lesion assay using Chenopodium quinoa leaves; type: functional, organism-based; summary of the method: as §1
[15] = test system: Tobacco mosaic virus; experiment: Inhibition of TMV U1 multiplication in tobacco BY2 protoplast at 50 nM assessed as inhibition of local lesions on Chenopodium quinoa leaves by local lesion assay after 3 days postinfection; type: functional; settings: U1, 72 h; summary of the method: as §1
[16] = test system: Tobacco mosaic virus; experiment: Antiviral activity against GFP-fused TMV U1 infected Nicotiana tabacum cv K326 plant leaves assessed as inhibition of virus movement by GFP fluorescence assay; type: functional, organism-based
[17] = test system: Tobacco mosaic virus; experiment: Antiviral activity against TMV U1 infected Nicotiana tabacum cv K326 plant leaves assessed as inhibition of systemic virus infection; type: functional, organism-based

Structure (SMILES) | Activity [1] [mm] | inhibition at 0.02 µM [2] [%] | Activity [3] | Activity [4] [mm] | Activity [5] [mm] | Activity [6] [mm] | Activity [7] | inhibition at 0.04 µM [8] [%] | Activity [9] [mm] | Activity [10] | inhibition at 0.01 µM [11] [%] | inhibition at 0.03 µM [12] [%] | IC50 [13] [nM] | Activity [14] | inhibition at 0.05 µM [15] [%] | Activity [16] | Activity [17]
CO[C@@H]1C[C@H](O[C@H]2CC[C@@]3(C)C(=CC[C@H]4C(=O)OC5CO[C@]6(C)OC=C(CC[C@@H]43)[C@H]56)C2)O[C@H](C)[C@H]1O (stereo not given in full) [CYNATRATOSIDE A] | 2.3 | 37 | Non-toxic | 1.2 | 1.5 | 0 | Active | 93 | 1.8 | Dose-dependent effect | 20 | 87 | 25 | Active | 100 | – | –
C[C@]12OC=C3CC[C@H]4[C@@H](CC=C5C[C@@H](O)CC[C@@]54C)C(=O)OC(CO1)[C@@H]32 (stereo not given in full) [GLAUCOGENIN C] | 2.1 | 60 | Non-toxic | 1.3 | 1.5 | 0 | Active | 85 | 1.9 | Dose-dependent effect | 17 | 79 | 17 | Active | 100 | Active | –
CO[C@H]1C[C@H](O[C@H]2[C@@H](OC)C[C@H](O[C@@H]3[C@@H](C)O[C@H](O[C@H]4CC[C@@]5(C)C(=CC[C@H]6C(=O)OC7CO[C@]8(C)OC=C(CC[C@@H]65)[C@H]78)C4)C[C@H]3OC)O[C@@H]2C)O[C@@H](C)[C@@H]1O[C@@H]1O[C@H](CO)[C@@H](O[C@@H]2O[C@H](CO)[C@@H](O)[C@H](O)[C@H]2O)[C@H](O)[C@H]1O (stereo not given in full) [PANICULATUMOSIDE D] | 1.7 | 31 | Non-toxic | 1.2 | 1.4 | 0 | Active | 88 | 1.6 | Dose-dependent effect | 6 | 79 | 25 | Active | 100 | Active | Active
CO[C@@H]1C[C@@H](O[C@H]2CC[C@@]3(C)C(=CC[C@H]4C(=O)OC5CO[C@]6(C)OC=C(CC[C@@H]43)[C@H]56)C2)O[C@H](C)[C@H]1O[C@H]1C[C@H](O)[C@H](O[C@H]2C[C@@H](OC)[C@@H](O[C@@H]3O[C@H](CO)[C@@H](O[C@@H]4O[C@H](CO)[C@@H](O)[C@H](O)[C@H]4O)[C@H](O)[C@H]3O)[C@H](C)O2)[C@@H](C)O1 (stereo not given in full) [PANICULATUMOSIDE E] | 1.6 | 38 | Non-toxic | 1.1 | 1.2 | 0 | Active | 87 | 1.3 | Dose-dependent effect | 16 | 73 | 25 | Active | 100 | Active | Active
